Common to all, as to type: cell-based
Experiment [1] deals with T1, Large neutral amino acids transporter small subunit 1 (Homo sapiens, UniProt Q01650). Briefly: Cis-inhibition of human LAT1 expressed in TREx HEK293 cells assessed as inhibition of [3H]-gabapentin uptake preincubated for 3 mins at 37 degC followed by washing with choline buffer and measured after 3 hrs by scintillation counting analysis. The gist of the method: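 Inducible hLAT1 HEK cells in 24-well poly-D plates, pH 7.4. Cells were exposed to [³H]-gabapentin (6 nM) plus test compound at 0.1–500 μM. […] Run at least in triplicate.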

Experiment [2] deals with T1, Large neutral amino acids transporter small subunit 1. Nature of the experiment: Trans-stimulation of human LAT1 expressed in TREx HEK293 cells assessed as induction of [3H]-gabapentin efflux at 200 uM after 3 mins by scintillation counting analysis relative to L-phenylalanine. The gist of the method: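 [³H]-gabapentin-preloaded HEK-hLAT1 cells (inducible) were treated with compound at 200 μM. Efflux rate was taken at 3 min and expressed as % of the rate induced by L-phenylalanine, averaged over seven experiments. At least triplicate, 24-well poly-D plates.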

For experiment [3] the target is unchanged. Nature of the experiment: Cis-inhibition of human LAT1 expressed in TREx HEK293 cells at 200 uM assessed as inhibition of [3H]-gabapentin uptake preincubated for 3 mins at 37 degC followed by washing with choline buffer and measured after 3 hrs by scintillation counting analysis relative to BCH.
The target is the same in experiment [4]. Nature of the experiment: Trans-stimulation of human LAT1 expressed in TREx HEK293 cells assessed as induction of [3H]-gabapentin efflux at 200 uM after 3 mins by scintillation counting analysis. In outline: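 HEK cells with inducible hLAT1 were preloaded with [³H]-gabapentin, then exposed to test compound at 200 μM. Efflux rate (fmol/min) was calculated 3 min after compound addition. Data from at least triplicate wells in 24-well poly-D plates.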

T1 sequence (Q01650 whole entry): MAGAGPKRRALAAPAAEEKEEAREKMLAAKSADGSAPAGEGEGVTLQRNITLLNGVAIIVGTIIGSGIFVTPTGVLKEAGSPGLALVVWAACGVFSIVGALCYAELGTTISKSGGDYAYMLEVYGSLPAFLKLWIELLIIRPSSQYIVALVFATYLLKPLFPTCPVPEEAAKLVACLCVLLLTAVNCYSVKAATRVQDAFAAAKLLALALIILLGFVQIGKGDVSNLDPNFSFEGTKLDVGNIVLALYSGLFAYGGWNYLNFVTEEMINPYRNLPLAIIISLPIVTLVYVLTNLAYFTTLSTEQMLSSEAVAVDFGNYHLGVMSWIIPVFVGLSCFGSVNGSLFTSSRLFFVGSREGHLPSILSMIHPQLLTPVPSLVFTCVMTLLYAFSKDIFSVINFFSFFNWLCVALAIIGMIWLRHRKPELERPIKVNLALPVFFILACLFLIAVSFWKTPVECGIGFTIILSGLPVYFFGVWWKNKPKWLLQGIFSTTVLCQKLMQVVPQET

The term IC50 denotes the point on the concentration scale where inhibition reaches its midpoint. For `N[C@@H](Cc1c[nH]cn1)C(=O)O` [HISTIDINE], in experiment [1], the half-maximal inhibitory concentration (IC50) is 110 µM.
As usually defined, the inhibition is the change of the read-out against control, counted positive when it falls. As to `N[C@@H](Cn1nnc2ccccc21)C(=O)O`, the Activity in experiment [2] amounted to 100%. The IC50 in experiment [1] amounted to 340 µM. In experiment [3], the inhibition was found to be 59%.
Regarding `N[C@@H](Cn1cc(Cc2ccccc2)nn1)C(=O)O`, in experiment [2], the Activity was found to be 49%. In experiment [3], the inhibition was -6%.
In the case of `Cn1cc(C[C@H](N)C(=O)O)nn1`, in experiment [2], the Activity turned out to be 63%. Besides, in experiment [1], the IC50 was over 1000 µM. For the same compound, the inhibition in experiment [3] was determined as 20%.
Consider `Cc1cn(C[C@H](N)C(=O)O)nn1`, for which the Activity in experiment [2] was 70%. Also, the concentration for half-maximal inhibition (IC50) in experiment [1] stood at 440 µM. For the same compound, the inhibition in experiment [3] stood at 38%.
Consider `N[C@@H](Cc1cn(Cc2ccccc2)nn1)C(=O)O`, for which the Activity in experiment [2] turned out to be 43%.
Take `N[C@@H](Cn1ccnn1)C(=O)O`: the Activity in experiment [2] is 82%. Also, the half-inhibitory concentration (IC50) in experiment [1] worked out at 160 µM. Also, the inhibition in experiment [3] amounted to 58%.
In the case of `N[C@@H](Cn1cc(-c2ccccc2)nn1)C(=O)O`, the Activity in experiment [2] was 37%. The 50% inhibitory concentration (IC50) in experiment [1] was over 1000 µM. Also, in experiment [3], the inhibition turned out to be 13%.
Regarding `N[C@@H](Cc1ccccc1)C(=O)O`, in experiment [4], the Activity turned out to be 2.7 fmol/min.
Regarding `N[C@@H](Cn1cc(CO)nn1)C(=O)O`, in experiment [2], the Activity is 57%. Also, the concentration for half-maximal inhibition (IC50) in experiment [1] is over 1000 µM. The inhibition in experiment [3] was 14%.
